Source: ChEMBL document CHEMBL2062483, “Design of Bcl-2 and Bcl-xL inhibitors with subnanomolar binding affinities based upon a new scaffold” (J Med Chem, 2012)
Activity calls are given as the source filed them. The rule behind the calls is not given here.

How the values were obtained:
[1] = biological target: Apoptosis regulator Bcl-2 (Homo sapiens, UniProt P10415); assay: Binding affinity to N-terminus 6X His-tagged human Bcl2 expressed in Escherichia coli BL21 (DE3) cells after 2 hrs by fluorescence polarization assay
Method in brief: (§1)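 Competitive FP binding: serially diluted inhibitor in DMSO added to preincubated protein/fluorescent probe complex, 2 h at room temperature with gentle shaking. Final protein/probe: Bcl-2 1.5 nM/1 nM; Bcl-xL 10 nM/2 nM; Mcl-1 20 nM/2 nM. IC50 from nonlinear regression; Ki calculated from IC50, probe Kd and protein/probe concentrations.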

NCI-H1417 = assay: Growth inhibition of human NCI-H1417 cells after 4 days by WST8 assay; type: functional, cell-based; conditions: NCI-H1417, 96 h
[2] = Growth inhibition of human NCI-H146 cells after 4 days by WST8 assay; type: functional, cell-based; conditions: NCI-H146, 96 h
[3] = biological target: Induced myeloid leukemia cell differentiation protein Mcl-1 (Homo sapiens, UniProt Q07820); assay: Binding affinity to N-terminus 8X His-tagged human Mcl1 expressed in Escherichia coli BL21 (DE3) cells after 2 hrs by fluorescence polarization assay; method in brief: as §1
Bcl-2-like protein 1 = Bcl-2-like protein 1 (Homo sapiens, UniProt Q07817); assay: Binding affinity to N-terminus 8X His-tagged human Bcl-xL expressed in Escherichia coli BL21 (DE3) cells after 2 hrs by fluorescence polarization assay; method in brief: as §1
NCI-H146 [4] = assay: Induction of apoptosis in human NCI-H146 cells assessed as caspase 3 cleavage at 100 nM after 24 hrs by Western blot analysis; type: functional, cell-based
Method in brief: (§2)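 H146 cells treated 24 h, lysed on ice 20 min in RIPA buffer (1% NP40, 0.5% Na-deoxycholate, 0.1% SDS in PBS) with 1 μmol/L PMSF and protease inhibitors. Lysates cleared, protein quantified, run on 4–20% SDS-PAGE, blotted to PVDF, blocked in 5% milk. Rabbit anti-PARP and anti-caspase-3, GAPDH loading control; HRP secondary with chemiluminescent detection.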

NCI-H146 [5] = assay: Cytotoxicity against human NCI-H146 cells assessed as cell death at 30 to 100 nM after 24 hrs by trypan blue assay; type: functional, cell-based
Method in brief: (§3)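 H146 cells exposed to compound for 24 h, then harvested and stained with trypan blue. Cells staining blue or looking morphologically unhealthy were scored dead; at least 100 cells counted per sample.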

NCI-H146 [6] = assay: Cytotoxicity against human NCI-H146 cells assessed as cell death after 24 hrs by trypan blue assay; type: functional, cell-based; method in brief: as §3
[7] = Cytotoxicity against human NCI-H146 cells assessed as cell death at 300 nM after 24 hrs by trypan blue assay; type: functional
Method in brief: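 H146 human small cell lung cancer line, grown in RPMI-1640 with 10% FBS, exposed to compound for 24 h. Cells then harvested and stained with trypan blue. Blue-stained or morphologically unhealthy cells counted as dead, with at least 100 cells scored per sample.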

NCI-H146 [8] = assay: Induction of apoptosis in human NCI-H146 cells assessed as PARP cleavage at 100 nM after 24 hrs by Western blot analysis; type: functional, cell-based; method in brief: as §2

Induced myeloid leukemia cell differentiation protein Mcl-1, sequence (Q07820 whole entry): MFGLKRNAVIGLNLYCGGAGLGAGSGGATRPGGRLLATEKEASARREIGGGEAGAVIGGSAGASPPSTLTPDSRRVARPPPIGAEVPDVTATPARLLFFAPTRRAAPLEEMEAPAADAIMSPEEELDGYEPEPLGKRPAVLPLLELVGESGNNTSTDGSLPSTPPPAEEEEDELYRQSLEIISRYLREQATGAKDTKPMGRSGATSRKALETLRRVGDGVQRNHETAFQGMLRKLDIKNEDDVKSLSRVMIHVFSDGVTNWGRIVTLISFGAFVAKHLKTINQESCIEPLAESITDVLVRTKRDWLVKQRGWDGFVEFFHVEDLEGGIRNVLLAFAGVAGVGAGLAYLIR
Bcl-2-like protein 1, sequence (Q07817 whole entry): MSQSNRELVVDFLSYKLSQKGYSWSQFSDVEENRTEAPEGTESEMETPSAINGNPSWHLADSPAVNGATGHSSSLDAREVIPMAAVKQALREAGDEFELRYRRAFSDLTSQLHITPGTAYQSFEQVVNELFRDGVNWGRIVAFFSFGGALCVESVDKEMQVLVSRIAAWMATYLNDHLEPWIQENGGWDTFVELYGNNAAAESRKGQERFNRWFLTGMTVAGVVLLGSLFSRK
Apoptosis regulator Bcl-2, sequence (P10415 whole entry): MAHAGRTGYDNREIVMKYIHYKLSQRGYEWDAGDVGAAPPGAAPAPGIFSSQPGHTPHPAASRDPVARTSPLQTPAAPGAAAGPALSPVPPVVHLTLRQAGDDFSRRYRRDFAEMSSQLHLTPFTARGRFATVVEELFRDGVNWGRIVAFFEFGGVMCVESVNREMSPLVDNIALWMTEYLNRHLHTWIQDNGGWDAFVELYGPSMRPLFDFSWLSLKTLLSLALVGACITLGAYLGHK

IC50 [1]	Ki [1]	IC50 (NCI-H1417)	IC50 [3]	IC50 (Bcl-2-like protein 1)	Ki (Bcl-2-like protein 1)	SMILES	IC50 [2]	Activity (NCI-H146 [4])	Activity (NCI-H146 [5])	Activity (NCI-H146 [6])	Activity [7]	Activity (NCI-H146 [8])
45.8 nM	11.6 nM	7300 nM	> 2000 nM	12.6 nM	1.7 nM	CCOC(=O)c1c(-c2cccc(N3CCN(c4ccc(NS(=O)(=O)c5ccc(N[C@H](CCN(C)C)CSc6ccccc6)c([N+](=O)[O-])c5)cc4)CC3)c2)c(-c2ccc(Cl)cc2)cn1C	4900 nM					
82.6 nM	21.1 nM	> 10000 nM	> 2000 nM	34.4 nM	8.3 nM	CN(C)CC[C@H](CSc1ccccc1)Nc1ccc(S(=O)(=O)Nc2ccc(N3CCN(c4cccc(-c5cn(C)cc5-c5ccc(Cl)cc5)c4)CC3)cc2)cc1[N+](=O)[O-]	> 10000 nM					
33.9 nM	8.5 nM	3300 nM	> 10000 nM	7.6 nM	< 1 nM	CN(C)CC[C@H](CSc1ccccc1)Nc1ccc(S(=O)(=O)Nc2ccc(N3CCN(c4ccc(-c5c(-c6ccc(Cl)cc6)cn(CC[C@H](O)CO)c5C(=O)NCCCN5CCN(C)CC5)cc4)CC3)cc2)cc1[N+](=O)[O-]	2500 nM					
0.6 nM	< 0.6 nM	650 nM	> 10000 nM	4.9 nM	< 1 nM	CN(C)CC[C@H](CSc1ccccc1)Nc1ccc(S(=O)(=O)Nc2ccc(N3CCN(c4cccc(-c5c(-c6ccc(Cl)cc6)cn(C)c5C(=O)NCCCN5CCN(C)CC5)c4)CC3)cc2)cc1[N+](=O)[O-]	430 nM					
213000 nM	78000 nM	> 10000 nM	> 100000 nM	453000 nM		CN1CCN(CCCNC(=O)c2c(-c3ccccc3)c(-c3ccc(Cl)cc3)cn2CC[C@H](O)CO)CC1	> 10000 nM					
1.4 nM	< 0.6 nM	> 10000 nM	> 10000 nM	4.8 nM	< 1 nM	CN(C)CC[C@H](CSc1ccccc1)Nc1ccc(S(=O)(=O)Nc2ccc(-c3cn(-c4cccc(-c5c(-c6ccc(Cl)cc6)cn(CC[C@H](O)CO)c5C(=O)NCCCN5CCN(C)CC5)c4)nn3)cc2)cc1[N+](=O)[O-]	> 10000 nM					
		> 10000 nM	> 100000 nM			CN(C)CC[C@H](CSc1ccccc1)Nc1ccc(S(=O)(=O)Nc2ccc(N3CCNCC3)cc2)cc1[N+](=O)[O-]	> 10000 nM					
5.3 nM	1.2 nM	650 nM	> 2000 nM	6.3 nM	< 1 nM	CNC(=O)c1c(-c2cccc(N3CCN(c4ccc(NS(=O)(=O)c5ccc(N[C@H](CCN(C)C)CSc6ccccc6)c([N+](=O)[O-])c5)cc4)CC3)c2)c(-c2ccc(Cl)cc2)cn1C	400 nM					
		130 nM				CN(C)CC[C@H](CSc1ccccc1)Nc1ccc(S(=O)(=O)NC(=O)c2ccc(N3CCN(Cc4ccccc4-c4ccc(Cl)cc4)CC3)cc2)cc1[N+](=O)[O-] [ABT 737]	97 nM					
60.6 nM	15.4 nM	> 10000 nM	> 10000 nM	44.1 nM	11.3 nM	CN(C)CC[C@H](CSc1ccccc1)Nc1ccc(S(=O)(=O)Nc2ccc(NCCNc3cccc(-c4c(-c5ccc(Cl)cc5)cn(CC[C@H](O)CO)c4C(=O)NCCCN4CCN(C)CC4)c3)cc2)cc1[N+](=O)[O-]	> 10000 nM					
85.3 nM	21.8 nM	> 10000 nM	> 10000 nM	88.3 nM	24.7 nM	CN(C)CC[C@H](CSc1ccccc1)Nc1ccc(S(=O)(=O)Nc2ccc(N3CCN(Cc4ccccc4-c4ccc(Cl)cc4)CC3)cc2)cc1[N+](=O)[O-]	> 10000 nM					
6.6 nM	1.5 nM	> 10000 nM	> 10000 nM	12.6 nM	1.7 nM	CN(C)CC[C@H](CSc1ccccc1)Nc1ccc(S(=O)(=O)Nc2ccc(C#Cc3cccc(-c4c(-c5ccc(Cl)cc5)cn(CC[C@H](O)CO)c4C(=O)NCCCN4CCN(C)CC4)c3)cc2)cc1[N+](=O)[O-]	> 10000 nM					
1.9 nM		> 10000 nM	> 10000 nM	5.7 nM	< 1 nM	CN(C)CC[C@H](CSc1ccccc1)Nc1ccc(S(=O)(=O)NC(=O)c2ccc(C#Cc3cccc(-c4c(-c5ccc(Cl)cc5)cn(CC[C@H](O)CO)c4C(=O)NCCCN4CCN(C)CC4)c3)cc2)cc1[N+](=O)[O-]	> 10000 nM					
> 100000 nM		> 10000 nM	> 100000 nM	238000 nM	75000 nM	CN(C)CC[C@H](CSc1ccccc1)Nc1ccc(S(N)(=O)=O)cc1[N+](=O)[O-]	> 10000 nM					
1.7 nM	< 0.6 nM	552 nM	> 2000 nM	3.6 nM	< 1 nM	CN(C)CC[C@H](CSc1ccccc1)Nc1ccc(S(=O)(=O)Nc2ccc(N3CCN(c4cccc(-c5c(-c6ccc(Cl)cc6)cn(C)c5C(=O)O)c4)CC3)cc2)cc1[N+](=O)[O-]	340 nM	Active		Dose-dependent effect		Active
1.3 nM	< 0.6 nM	1800 nM	> 10000 nM	6.2 nM	< 1 nM	CN(C)CC[C@H](CSc1ccccc1)Nc1ccc(S(=O)(=O)Nc2ccc(N3CCN(c4cccc(-c5c(-c6ccc(Cl)cc6)cn(CC[C@H](O)CO)c5C(=O)NCCCN5CCN(C)CC5)c4)CC3)cc2)cc1[N+](=O)[O-]	2000 nM					
8.7 nM	2 nM	> 10000 nM	> 10000 nM	6.1 nM	< 1 nM	CN(C)CC[C@H](CSc1ccccc1)Nc1ccc(S(=O)(=O)NC(=O)c2ccc(N3CCN(c4cccc(-c5c(-c6ccc(Cl)cc6)cn(CC[C@H](O)CO)c5C(=O)NCCCN5CCN(C)CC5)c4)CC3)cc2)cc1[N+](=O)[O-]	> 10000 nM					
> 100000 nM		> 10000 nM	> 100000 nM	547000 nM	166000 nM	CN(C)CC[C@H](CSc1ccccc1)Nc1ccc(S(=O)(=O)Nc2ccccc2)cc1[N+](=O)[O-]	> 10000 nM					

SMILES	IC50 [1]	Ki [1]	IC50 (NCI-H1417)	IC50 [3]	IC50 (Bcl-2-like protein 1)	Ki (Bcl-2-like protein 1)	IC50 [2]	Activity (NCI-H146 [4])	Activity (NCI-H146 [5])	Activity (NCI-H146 [6])	Activity [7]	Activity (NCI-H146 [8])
CCc1c(-c2ccc(Cl)cc2)c(-c2cccc(N3CCN(c4ccc(NS(=O)(=O)c5ccc(N[C@H](CCN(C)C)CSc6ccccc6)c([N+](=O)[O-])c5)cc4)CC3)c2)c(C(=O)O)n1C				> 2000 nM	7.5 nM	< 1 nM		Active	Active	Dose-dependent effect	>70%	Active
